From PubChem
This is a sample that favours compounds with a hit; in the whole collection about 3.5% have one here.
SIAE primary = human SIAE inhibition, primary screen. Q9HAT2. SIAE FP-Rh probe binding, fluorescence polarization. inhibition, % at 9.66 µM. 370,000 compounds, 0.69% hits;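 active means inhibition above a cutoff: mean of compounds within the control limits plus 3 SD of those, cut at about 17% in these data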
HTRA1 inh = HTRA1 (human) protease inhibition; Q92743; recombinant HTRA1, FP-rhodamine activity-based probe, fluorescence polarization; inhibition, % at 5.96 µM; 340,000 compounds, 0.5% hits; in the data active means inhibition above about 36%
mABHD4 FP = inhibitors of mouse ABHD4 | inhibition, % at 8.92 µM | purified mABHD4, FP-Rh probe fluorescence polarization | Q8VD66 | AID 720543 | 370,000 compounds, 0.54% hits;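 active means inhibition exceeding the mean over every tested compound plus 3 SD, cut at about 30% in these data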
Target sequence (Q8VD66 whole entry, looked up): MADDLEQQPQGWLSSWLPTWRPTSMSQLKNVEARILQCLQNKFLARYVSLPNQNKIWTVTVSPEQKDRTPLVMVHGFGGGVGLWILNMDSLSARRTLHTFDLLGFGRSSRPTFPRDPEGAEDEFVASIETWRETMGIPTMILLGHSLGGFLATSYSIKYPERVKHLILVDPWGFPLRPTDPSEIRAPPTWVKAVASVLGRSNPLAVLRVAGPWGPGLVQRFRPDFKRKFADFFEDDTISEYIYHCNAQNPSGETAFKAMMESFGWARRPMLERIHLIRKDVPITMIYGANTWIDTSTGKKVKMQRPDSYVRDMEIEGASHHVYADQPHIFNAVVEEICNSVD
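assay system = mABHD4 protein | compound dosing = single nominal dose of 8.92 µM, 0.89% DMSO final | read-out basis = percent inhibition of probe binding, normalized to plate controls | schedule = Enzyme–compound pre-incubation 45 min, then probe 60 min, both 25 °C | detection = fluorescence polarization, excitation 525 nm, emission 598 nm, BODIPY TMR filters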
PRMT1 inh = blocks human protein arginine methyltransferase 1. recombinant PRMT1, activity-based probe fluorescence polarization. inhibition, % at 2.79 µM. Q99873. 370,000 compounds, 1.3% hits;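 active means inhibition above about 21% made by adding two undisclosed values, limit read from the data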
TCR CD3 inh = inhibitors of human TCR-CD3 interaction; TAMRA-labeled TCR probe fluorescence, biochemical; inhibition, % at 9.4 µM; 360,000 compounds, 0.37% hits; AID 651800; in the data active means inhibition above about 19%;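 further: recombinant mutant TCR 2C K166C tagged with TAMRA read by polarization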
rCAG binder = binds r(CAG) RNA repeats; r(CAG) RNA repeat, TO-PRO-1 dye displacement fluorescence; inhibition, % at 3 µM; 370,000 compounds, 1.3% hits;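 active means inhibition above the plate cutoff, the mean of all test compounds on that plate plus 3 SD, cut at about 35% in these data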;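 further: higher means more dye released from RNA so lower well fluorescence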
PRMT1 inh conf = confirmation of human PRMT1 inhibitors. recombinant His-PRMT1, activity-based probe fluorescence polarization. shares compounds with PRMT1 inh. AID 687036. 3,300 compounds, 42% hits. inhibition, % at 2.79 µM;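 active means mean inhibition across replicates above the hit cutoff derived for the earlier primary screen, cut at about 22% in these data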
ABHD4 confirm = ABHD4 (mouse) inhibition, FP confirmation | 1,800 compounds, 55% hits | shares compounds with mABHD4 FP | purified mABHD4, FP-Rh probe fluorescence polarization | inhibition, % at 8.92 µM;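 active means mean inhibition across replicates above the hit cutoff set in the primary screen, cut at about 30% in these data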
SIAE confirm = human SIAE inhibition, confirmation. shares compounds with SIAE primary. SIAE FP-Rh activity-based probe, fluorescence polarization. inhibition, % at 9.66 µM. 2,300 compounds, 13% hits. AID 1117263;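 active means mean inhibition of the replicates above the hit cutoff set in the primary screen, cut at about 17% in these data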;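 further: inhibitors lower polarization as more probe stays unbound to SIAE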
A number is an active result; . = inactive; / = no result shown.

SMILES	SIAE primary	HTRA1 inh	mABHD4 FP	PRMT1 inh	TCR CD3 inh	rCAG binder	ABHD4 confirm	others
CCOC(=O)C(=O)Nc1nc(-c2ccc3c(c2)CCN3C(=O)C2CC2)c(C)s1	.	.	39	.	.	.	.
O=C(Nc1ccccc1F)Nc1cccc2ccc(O)cc12	.	.	31	.	.	.	43
NCCOc1ccc(C23CC4CC(CC(C4)C2)C3)cc1	.	.	32	.	.	.	37
O=C(COc1ccccc1)N=C1SC2CS(=O)(=O)CC2N1c1ccc(F)cc1 (stereo not drawn)	.	.	34	.	.	.	.
N#CC(Cc1cccs1)c1nc2ccccc2[nH]1 (stereo not drawn)	.	.	.	.	.	.	/
CCCCOc1cc(NCc2ccccc2)c2ncn(C(C)C)c2c1	.	.	37	.	.	.	91
CCOC(=O)[C@@]12CCCC=C1N(CCc1ccc(Cl)cc1)C(=O)[C@H]2CC(=O)N1CCCC1	.	/	.	.	/	.	/
CCN(CC)C(=O)Cn1nc(Cc2ccncc2)c2ccccc2c1=O	.	/	.	.	/	.	/
COc1ccc(CCC[C@@H](CCC(=O)N(c2ccccc2)c2ccccc2)CCc2ccccc2)cc1	.	/	.	.	/	.	/
CCCCCCn1c(=O)[nH]c2nc3cc(N)ccc3nc2c1=O	18	/	50	124	.	.	40	PRMT1 inh conf=104;SIAE confirm=.
Nc1ccc2c(c1)C(=O)c1ccc(N)cc1-2	.	.	30	.	.	.	37
CCOc1ccc(Nc2ccc(C(=O)O)cc2[N+](=O)[O-])cc1	.	.	59.6	.	.	.	44.8
Cc1ccn2c(NC3CCCCC3)c(-c3cccc(-c4cccc(Cl)c4)c3)nc2c1	.	.	38	.	.	.	54
COc1ccc(S[C@]2(C(=O)N3CCN(C(C)=O)CC3)CC(=O)N(C(=O)c3ccccc3)[C@@H]2c2ccc(OC)cc2)cc1	18	/	.	83	/	.	/	PRMT1 inh conf=82;SIAE confirm=.
O=C(Cn1nnc(-c2ccccc2F)n1)Nc1ccc(Cl)cc1	.	/	.	.	/	.	/
O=C(NCCc1ccc2c(c1)OCO2)c1cc(-c2ccccc2)c(N2CCOCC2)s1	.	/	.	.	/	.	/
COc1ccccc1NC(=O)c1c[nH]c2ccccc12	.	.	.	.	.	.	/
N#C/C(=C(/O)c1ccc(-c2cccc([N+](=O)[O-])c2)o1)c1nc2ccccc2s1	.	.	31	.	.	.	56
O=C(O)c1ccc(Nc2ccc(F)c(F)c2)c([N+](=O)[O-])c1	.	.	31.7	.	.	.	31.9
O=C(NS(=O)(=O)c1cccc(F)c1)[C@H]1O[C@@H](n2ccc(=O)[nH]c2=O)[C@H](O)[C@@H]1O	.	/	.	.	.	.	/
Cc1cc(C(=O)O)cc(S(=O)(=O)Nc2ccccc2C(=O)NC(C)c2ccccc2)c1C (stereo not drawn)	.	.	34	.	.	.	.
CCCCn1c(CCC(=O)O)ccc1-c1cccs1	.	.	.	.	.	.	/
Cc1cccc(Nc2ccc(C(=O)O)cc2[N+](=O)[O-])c1C	.	.	36.8	.	.	.	29.6
Cc1nn(Cc2ccccc2)c2c1C(c1cccc(Cl)c1)C(C#N)=C(N)O2 (stereo not drawn)	.	.	54	.	.	.	41
COc1ccc2c(c1)-c1nc(NC(=O)c3cccs3)sc1CC2	.	.	.	.	.	.	/
SMILES	SIAE primary	HTRA1 inh	mABHD4 FP	PRMT1 inh	TCR CD3 inh	rCAG binder	ABHD4 confirm	others
O=C1CC(c2ccco2)CC(O)=C1C=Nc1cc(Cl)ccc1Cl (stereo not drawn)	.	.	.	.	.	.	/
Cc1ccc([C@@H]2C3COCC=C3C(C#N)=C(N)C2(C#N)C#N)o1 (stereo partly drawn)	18	.	.	28	.	.	/	PRMT1 inh conf=.;SIAE confirm=.
COc1cc(C2NCC(c3ccc(Cl)cc3Cl)c3c2[nH]c2ccccc32)cc(OC)c1OC (stereo not drawn)	.	.	43.6	.	.	.	58.8
COC(=O)NNC(=O)COc1ccc(Cl)cc1	/	.	/	/	/	/	/
COC(=O)[C@]12CCCCC=C1N(Cc1ccc(OC)cc1)C(=O)[C@@H]2CC(=O)N1CCCCC1	.	/	.	.	/	.	/
COc1ccc2c(c1)CCCN2C(=O)C1CCCN(S(=O)(=O)c2ccc(C)c(C)c2)C1 (stereo not drawn)	.	/	.	.	/	.	/
COC(=O)C(CC(=O)c1ccc(C)cc1)n1cccn1 (stereo not drawn)	.	.	.	.	.	.	/
Cc1nc(NC(=O)COc2ccccc2)sc1C(=O)Nc1ccccc1	.	.	49	.	.	.	50
O=c1ccc2nc3ccccc3sc-2c1	.	/	66	22	.	.	37
O=C(O)c1ccc(COc2ccc3ccccc3c2)o1	.	.	.	.	.	.	/
CCc1nnc(NC(=O)c2ccc(OC)cc2)s1	.	.	.	.	.	.	/
NC(=S)NN=Cc1cc(-c2cccc(N)c2)ccn1	.	.	44	.	.	.	58
COC(=O)C1=C(C)N(Cc2ccc(C(F)(F)F)cc2)C(=NCc2ccc3c(c2)OCO3)NC1c1cccc(Cl)c1 (stereo not drawn)	.	/	.	.	.	.	/
C=CCN(c1ccccc1C(=O)O)S(=O)(=O)c1ccc(NC(=O)OC)cc1	.	.	35	.	.	.	.
CCCN(CC1CC1)C(=O)CSc1nnc(-c2ccncc2)n1-c1ccc(OC)cc1	.	/	.	.	/	.	/
Cc1csc(NC(=O)c2cccc(Cn3nc(C)c(Br)c3C)c2)n1	.	.	50	.	.	.	.
O=C1/C(=C/c2ccc(F)cc2)CCC1C1CCCC1 (stereo not drawn)	.	.	.	.	.	.	/
Oc1csc(Cc2nc(-c3ccc(-c4ccccc4)cc3)cs2)n1	.	.	33	.	.	.	.
CC(C)CCNC(=O)CSc1nc2c(c(=O)[nH]1)CCC2	.	/	.	.	/	/	/
Cc1cccc(C=Nc2ccc3c4c(cccc24)CC3)c1O	21	.	34	36	.	.	.	PRMT1 inh conf=.;SIAE confirm=.
CCOC(=O)c1c(C)[nH]c(O)c1C=Nc1ccc(Cl)cc1	.	.	59	.	.	.	.
